Measurements pooled from the literature.
Organism: Staphylococcus aureus
Effect on: microbial growth

C/C=C(\C)c1cc(OC(=O)c2c(O)c(C)c(O)c(Cl)c2/C(C)=C/C)c(C)c(O)c1C(=O)O
MIC (broth dilution; CCARM3090): 64 µg/mL

O=C1NC(=S)S/C1=C\c1ccc(-c2ccc(N(c3ccccc3)c3ccccc3)cc2)c2ccccc12
MIC (broth dilution; ATCC43300): 1000 µg/mL

CC1(C)S[C@@H]2[C@H](NC(=O)COc3ccccc3)C(=O)N2[C@H]1C(=O)O
MIC (broth dilution; ATCC25923; 18 h): 2 µg/mL

O=C(c1ccc(/C=C/c2n[nH]c3ccccc23)cc1)N1CCNCC1
MIC (NCTC8325): > 30 µM

Fc1ccc(NCc2ccc(Oc3ccccn3)cc2)cc1
MIC: 1.8 µg/mL

CC(C)Oc1c(NC(=O)c2ccc(NC(=O)[C@H](CC(N)=O)NC(=O)c3ccc(NC(=O)c4ccc(C5(C(F)(F)F)N=N5)cc4)cc3)cc2)ccc(C(=O)Nc2ccc(C(=O)O)cc2)c1O
MIC (ATCC29213): > 64 µg/mL

O=C(O)CN1C(=O)/C(=C/c2ccc(-c3ccc(N(c4ccccc4)c4ccccc4)cc3)cc2)SC1=S
MIC (broth dilution; ATCC6538): 3.9 µg/mL

Cc1ccc2nc(-c3ccc(Cl)cc3)[nH]c2c1
MIC (broth dilution; ATCC29213 MSSA): 256 µg/mL

CC(C)Oc1c(NC(=O)c2ccc(NC(=O)[C@H](CC(N)=O)NC(=O)c3ccc(NC(=O)C(C)Sc4ccc(C#N)cc4)cc3)cc2)ccc(C(=O)Nc2ccc(C(=O)O)cc2)c1O (stereo partly shown)
MIC (ATCC29213): > 64 µg/mL

CNC(=O)c1nn(C)c2c1C(C)(C)Cc1cnc(Nc3ccc(N4CCN(C)CC4)cc3)nc1-2
MIC (NCTC8325): > 30 µM

Cc1cc(C)cc(NC(=O)CN(C)S(=O)(=O)c2ccc3[nH]c4c(c3c2)CCCC4)c1
MIC: > 128 µg/mL

CN(C)[C@@H]1C(O)=C(C(N)=O)C(=O)[C@@]2(O)C(O)=C3C(=O)c4c(O)cccc4[C@@](C)(O)[C@H]3C[C@@H]12
MIC (broth dilution; 25923): 0.15 µM

CC(C)/N=C(\N)c1ccc(NC(=O)c2ccc(C(=O)Nc3ccc(/C(N)=N/C(C)C)cc3)cc2)cc1
MIC: 4 µg/mL

O=C1NC(=S)N/C1=C\c1ccc(-c2ccc(N(c3ccccc3)c3ccccc3)cc2)cc1
MIC (broth dilution; ATCC25923): > 1000 µg/mL

CC(C)Oc1c(NC(=O)c2ccc(NC(=O)[C@H](CC(N)=O)NC(=O)c3ccc(NC(=O)Cc4ccc(C#N)cc4)cc3)cc2)ccc(C(=O)Nc2ccc(C(=O)O)cc2)c1O
MIC (ATCC29213): > 64 µg/mL

Clc1ccc(-c2nc3ccccc3[nH]2)cc1
MIC (broth dilution; ATCC29213 MSSA): 64 µg/mL

O=C(C[n+]1cc(-c2ccc(Cl)cc2)n2c1CCC2)Nc1ccc(Cl)c(Cl)c1
MIC: 4 µg/mL

Clc1ccc(NCc2ccc(Oc3ccccn3)cc2)cc1
MIC: > 3.1 µg/mL

CCS(=O)(=O)c1cccc(-c2cc(C(=O)NC3CCN(C)CC3)c(C)c3[nH]c4ncc(C)cc4c23)c1
MIC (NCTC8325): > 30 µM

O=c1[nH]cc(F)c(=O)[nH]1
MIC (broth dilution; 24 h): 1 µg/mL

O=C(CCCN1CCC(O)(c2ccc(Cl)cc2)CC1)c1ccc(Br)cc1
MIC: > 128 µg/mL

O=C(CCc1ccc(O)c(O)c1)NCCCCCCCC[P+](c1ccccc1)(c1ccccc1)c1ccccc1.[Br-]
MIC (broth dilution; ATCC43300 MRSA; 18 h): > 32 µg/mL

CCCCCCC#Cc1cncc(-c2nnc(SCc3ccc([N+](=O)[O-])cc3)n2C)c1
MIC (MRSA; drug-resistant strain): ≥ 20 µg/mL

Clc1ccccc1-c1nc2ccccc2[nH]1
MIC (broth dilution; ATCC29213 MSSA): 64 µg/mL

O=C(O)CN1C(=O)/C(=C/c2ccc(-c3ccc(N(c4ccccc4)c4ccccc4)cc3)c3ccccc23)NC1=S
MIC (broth dilution; ATCC25923): > 1000 µg/mL

COc1c(C)c(OC(C)=O)c(C)c(O)c1C(=O)/C=C/c1ccccc1
MIC (broth dilution; ATCC25923): 2500 µg/mL

COc1ccc(-c2nc3ccc(C)cc3[nH]2)cc1OC
MIC (broth dilution; ATCC29213 MSSA): 128 µg/mL

COc1c(C)c(OC)c(C(=O)/C=C/c2ccccc2)c(OC)c1C
MIC (broth dilution; ATCC25923): 5000 µg/mL

CC1(C)S[C@@H]2[C@H](NC(=O)[C@H](N)c3ccccc3)C(=O)N2[C@H]1C(=O)O
MIC (broth dilution; ATCC29213): 1 µg/mL

COc1cccc(-c2nc3ccc(C)cc3[nH]2)c1
MIC (broth dilution; ATCC29213 MSSA): 128 µg/mL

CC(C)Oc1c(NC(=O)c2ccc(NC(=O)[C@H](CC(N)=O)NC(=O)c3ccc(NC(=O)C(C)Oc4ccc(C#N)cc4)cc3)cc2)ccc(C(=O)Nc2ccc(C(=O)O)cc2)c1O (stereo partly shown)
MIC (ATCC29213): > 64 µg/mL

C/C=C(\C)c1cc(O)c(C)c(OC(=O)c2c(C)c(Cl)c(O)c(Cl)c2O)c1
MIC (broth dilution; ATCC29213): 4 µg/mL

COc1cccc(OC)c1C(=O)N[C@@H]1C(=O)N2[C@@H]1SC(C)(C)[C@@H]2C(=O)O
MIC (broth dilution; ATCCBAA44): 1020 µg/mL

CC(=O)NC[C@H]1CN(c2ccc(N3CCOCC3)c(F)c2)C(=O)O1
MIC (broth dilution; MRSA NRS382 USA100; drug-resistant strain): 2 µg/mL

C[C@@H](O)[C@H]1C(=O)N2C(C(=O)O)=C(S[C@@H]3CN[C@H](C(=O)N(C)C)C3)[C@H](C)[C@H]12
MIC (broth dilution; ATCC29213): 32 µg/mL

C/C=C(\C)c1cc(O)c(C)c(OC(=O)c2c(C)cc(O)c(Cl)c2O)c1
MIC (broth dilution; CCARM3090): 8 µg/mL

O=C(Nc1ccc(Nc2ccccc2)cc1)Nc1ccc(Cl)c(C(F)(F)F)c1
MIC (NCTC8325; 24 h): 3 µM

COc1cccc(OC)c1C(=O)N[C@@H]1C(=O)N2[C@@H]1SC(C)(C)[C@@H]2C(=O)O
MIC (broth dilution; BAA1707 MRSA; drug-resistant strain): 18.8 µM

Cc1ccc(C)n1-c1ccc(-c2nnc(-c3c(Cl)cccc3Cl)[nH]2)cc1
MIC (broth dilution; ATCC11632; 18 h): 1 µg/mL

O=S(=O)(NCCNC/C=C/c1ccc(Br)cc1)c1cccc2cnccc12
MIC (NCTC8325): > 30 µM

Cc1ccc(C)n1-c1ccc(-c2nnc(-c3ccc(O)cc3)[nH]2)cc1
MIC (broth dilution; ATCC11632; 18 h): 8 µg/mL

CN[C@H](CC(C)C)C(=O)N[C@H]1C(=O)N[C@@H](CC(N)=O)C(=O)N[C@H]2C(=O)N[C@H]3C(=O)N[C@H](C(=O)N[C@H](C(=O)O)c4cc(O)cc(O)c4-c4cc3ccc4O)[C@H](O)c3ccc(c(Cl)c3)Oc3cc2cc(c3O[C@@H]2O[C@H](CO)[C@@H](O)[C@H](O)[C@H]2O[C@H]2C[C@](C)(N)[C@H](O)[C@H](C)O2)Oc2ccc(cc2Cl)[C@H]1O
MIC (broth dilution; MRSA): 0.5 µg/mL

CC(C)Oc1c(NC(=O)c2ccc(NC(=O)[C@H](CC(N)=O)NC(=O)c3ccc(NC(=O)c4ccccc4)cc3)cc2)ccc(C(=O)Nc2ccc(C(=O)O)cc2)c1O
MIC (ATCC29213): > 64 µg/mL

CC1(C)S[C@@H]2[C@H](NC(=O)[C@H](N)c3ccccc3)C(=O)N2[C@H]1C(=O)O
MIC (broth dilution): 0.02 µg/mL

O=C(Nc1ccc2c(c1)OC(F)(F)O2)Nc1ccc(Cl)c(C(F)(F)F)c1
MIC (NCTC8325): 0.3 µM

C=CCn1c(-c2ccc([N+](=O)[O-])cc2)nc2ccccc21
MIC (broth dilution; ATCC29213 MSSA): 32 µg/mL

C/C=C(\C)c1cc(OC(=O)c2c(C)c(Cl)c(O)c(Cl)c2O)c(C)c(O)c1C(=O)O
MIC (broth dilution; 16162): 64 µg/mL

CC1=NN(CNc2ccccc2)C(=O)C1=NNn1c(-c2ccccc2)nc2ccccc2c1=O
MIC (broth dilution; 24 h): 221 µM

Cc1ccc2nc(-c3ccc(N(C)C)cc3)[nH]c2c1
MIC (broth dilution; ATCC29213 MSSA): 64 µg/mL

CC(C)Oc1c(NC(=O)c2ccc(NC(=O)[C@H](CC(N)=O)NC(=O)c3ccc(NC(=O)c4cc(=O)c(O)c[nH]4)cc3)cc2)ccc(C(=O)Nc2ccc(C(=O)O)cc2)c1O
MIC (ATCC29213): > 64 µg/mL

COc1cc2c(Nc3ccc(NC(=O)c4ccccc4)cc3)ncnc2cc1OCCCN1CCOCC1
MIC (NCTC8325): > 30 µM

CSc1ccc(/C=C/c2cc(/C=C3\Sc4ccccc4N3CCCN3CCCC3)c3ccccc3[n+]2C)cc1.[I-]
MIC (broth dilution; ATCCBAA44): 32 µg/mL

CC(C)Oc1c(NC(=O)c2ccc(NC(=O)[C@H](CC(N)=O)NC(=O)c3ccc(NC(=O)c4ccc(S(C)(=O)=O)cc4)cc3)cc2)ccc(C(=O)Nc2ccc(C(=O)O)cc2)c1O
MIC (ATCC29213): > 64 µg/mL

C[C@@H](O)[C@H]1C(=O)N2C(C(=O)O)=C(S[C@@H]3CN[C@H](C(=O)N(C)C)C3)[C@H](C)[C@H]12
MIC (MRSA): 32 µg/mL

Cc1c(CN(C)C(=O)/C=C/c2cnc3c(c2)CC(NC(=O)OC(C)(C)C)C(=O)N3)oc2ccccc12 (stereo not shown)
MIC (broth dilution; ATCC29213): 0.016 µg/mL

Cc1ccc2nc(-c3ccc([N+](=O)[O-])cc3)n(Cc3ccccc3Cl)c2c1
MIC (broth dilution; ATCC29213 MSSA): 32 µg/mL

COC(=O)c1ccc2c(C(=Nc3ccc(N(C)C(=O)CN4CCN(C)CC4)cc3)c3ccccc3)c(O)[nH]c2c1
MIC (NCTC8325): > 30 µM

O=C(O)CN1C(=O)/C(=C/c2ccc(-c3ccc(N(c4ccccc4)c4ccccc4)cc3)cc2)NC1=S
MIC (broth dilution; ATCC43300): 1.95 µg/mL
